Screening results deposited in PubChem BioAssay by several laboratories.
Lung fibro prol = blocks proliferation of human lung fibroblasts. LL 47 human lung fibroblast viability, ATP luminescence; stronger effect = lower value. viability, % at 10 µM. 85,000 compounds, 1.1% hits;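 active = viability at or below 50% in the single dose screen; inactive = viability above 50%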;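 note: compound exposure lasted 72 h before the ATP readout; 100% = median luminescence of untreated cell-only wells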
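material = human LL 47 lung fibroblast cells | dosing = compounds added from tenfold dosing solution, 0.1% DMSO final | timing = overnight cell rest, 72 h compound treatment at 37 °C | measured by = CellTiter-Glo luminescence measuring cellular ATP | evaluation = % viability versus median cells-only luminescence | control set = cell-only wells, no compound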
HUVEC inhibit = inhibitors of human endothelial cell proliferation. HUVEC proliferation, CellTiter-Glo luminescence, 72 h; stronger effect = lower value. 86,000 compounds, 1.1% hits. AID 648. viability, % at 10 µM (by protocol);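 active = viability at or below 30%; inactive = viability above 30%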;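 note: 100% = median luminescence of DMSO-only cell control wells on each plate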
Ecoli WT expand = growth inhibitors of E. coli BW25113 wild type | OD600 absorbance | growth inhibition, % at 100 µM | 98,000 compounds, 0.15% hits;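 active = growth inhibition above about 50% at one test dose, limit read from the data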;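 note: growth measured after 20 h incubation at 37 °C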
Jurkat tox 60K = cytotoxic compounds reducing Jurkat cell viability. inhibition, % at 4 µM. AID 463. Jurkat E6.1 viability, ATP luminescence, 48 h. 56,000 compounds, 1.2% hits;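 active = inhibition above the mean inhibition of all tested compounds plus 3 SD, cut at about 28% in these data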
H69AR growth 86K = blocks growth of human H69AR lung tumor cells; AID 598; H69AR lung tumor viability, ATP luminescence, 72 h; stronger effect = lower value; 85,000 compounds, 6% hits; viability, % at 10 µM;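 active = viability at or below 40%; inactive = viability above 40%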;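 note: multidrug resistant small cell line overexpressing MRP-1 efflux transporter; 100% = mean luminescence of untreated control wells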
Ecoli tolC = E. coli tolC mutant growth inhibition; growth inhibition, % at 10 µM (by protocol); E. coli BW25113 tolC mutant growth, OD615; 65,000 compounds, 2.2% hits;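 active = growth inhibition at or above a cutoff equal to the mean over every tested compound plus 3 SD, cut at about 60% in these data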;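 note: growth measured after 20 h incubation at 37 °C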
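Signal: optical density read at 615 nm; Assay system: E. coli ΔtolC::kan strain BW25113; Times: 20 h incubation with compound, 37 °C; Dosing: 10 µM final, single dose.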
Starred values were filed as active, the others as inactive; / = not tested or not shown. Compounds with a hit are over-represented: about 6.4% of the library has one in this group of screens.

SMILES	Lung fibro prol	HUVEC inhibit	Ecoli WT expand	Jurkat tox 60K	H69AR growth 86K	Ecoli tolC
c1ccc(-c2nnc(-c3ccccn3)nc2NC2CCCCC2)cc1	19*	18*	100*	/	37*	/
O=C(Nc1ccccc1O)c1ccccc1O	93	79	63*	8	89	-3
COc1ccc(-c2oc3ncn(CCN4CCOCC4)c(=N)c3c2-c2ccc(OC)cc2)cc1	85	65	-5	-4	16*	41
CC(C)Sc1nc(SCC(=O)NCc2ccco2)c2c3c(sc2n1)COC(C)(C)C3	91	86	-11	/	34*	32
CNc1nc(Sc2ccc(C)cc2)cc(C(F)(F)F)n1	/	/	0	/	/	/
COc1ccc(-n2ncc3c(NCCCN4CCOCC4)ncnc32)cc1	102	93	0	5	88	-5
COc1ccc(NC(=O)N2CCC(n3nnc4cc(C)ccc43)CC2)cc1	103	92	/	/	84	/
Cc1occc1-c1nnc(SCC(=O)N2CCCc3ccccc32)n1Cc1ccco1	96	85	1	0	85	-1
CNC(=S)N1C2CCC1CC(NC(=O)NC13CC4CC(CC(C4)C1)C3)C2 (stereo not drawn)	/	/	1	/	/	/
CCOC(=O)c1cc(CC)sc1NC(=O)CCC(=O)O	91	92	-1	-2	85	7
CCSCc1nnc(SCC(=O)Nc2cccc(SC)c2)n1C	99	90	8	-4	90	-6
CCN(C(=O)c1cnc(N2CCN(c3ncccn3)CC2)c2ccccc12)c1cccc(Cl)c1	76	51	-11	17	20*	22
O=C(CCC1CCCC1)c1c(O)c2ccccc2oc1=O	91	1.8*	14	0	81	97*
COc1cccc(SCc2noc(C(=O)NCC3CCCO3)c2C(=O)O)c1 (stereo not drawn)	/	/	3	/	/	/
COc1cccc(-n2nnnc2SCC(=O)Nc2ccc3c(c2)OCCO3)c1	/	/	-4	/	/	/
CC(=O)c1c(C)[nH]c(C(=O)OCn2nnc3ccccc3c2=O)c1C	92	98	-5	6	93	-7
COc1ccc(N(C2CSC2)S(=O)(=O)c2ccccc2)cc1	98	91	-7	/	90	64*
CCc1nc2ccccc2c(=O)n1NC(=O)c1c(O)c2ccccc2[nH]c1=O	102	103	-8	22	95	85*
O=C1CC(O)(C(F)(F)F)Oc2c1ccc1ccccc21 (stereo not drawn)	104	67	35	-1	91	97*
CCOc1cc(-c2nc3ccccn3c2NCC2CCCO2)ccc1O (stereo not drawn)	98	70	8	8	28*	-12
Cc1cc([N+](=O)[O-])ccc1NC(=S)NC(=O)C(c1ccccc1)c1ccccc1	94	81	-16	/	32*	/
O=C(COc1ncnc2scc(-c3ccc(Cl)cc3)c12)NCc1ccco1	89	83	-1	/	76	/
CC(C)COc1ccc(C(=O)Nc2ccc(NC(=O)c3ccco3)c(Cl)c2)cc1	87	37	-9	/	6.7*	/
Cc1sc2nc(SCc3ccccc3)n(Cc3ccco3)c(=O)c2c1C	94	94	-24	/	96	/
CC(=O)OCC1=C(C(=O)O)N2C(=O)[C@@H](NC(=O)Cc3cccs3)[C@H]2SC1	/	/	/	/	/	100*
SMILES	Lung fibro prol	HUVEC inhibit	Ecoli WT expand	Jurkat tox 60K	H69AR growth 86K	Ecoli tolC
COc1cccc(NC(=O)CN2CCN(c3ccc(F)cc3)CC2)c1	95	109	-2	-2	28*	-9
Cc1ccc(Cc2cnc(NC(=O)c3cccs3)s2)cc1	78	56	-2	/	17*	/
Cc1cccc(NC(=O)CSc2ncnc3c2oc2ccccc23)c1	89	76	-11	-12	30*	37
CCC(=O)N1CCN(c2ccccc2NC(=O)c2ccc(OC)c(Cl)c2)CC1	106	100	-14	/	54	/
c1ccc(CN(Cc2ccco2)C(c2ccncc2)c2nnnn2C2CCCC2)cc1 (stereo not drawn)	92	80	-6	1	57	64*
COc1ccc(Cn2c3nc4ccccc4nc3c3c(=O)n(Cc4ccco4)c(C)nc32)cc1	42*	49	/	0	4.5*	18
COc1ccc(C2c3ccc4ccccc4c3Oc3ncn(CCN4CCOCC4)c(=N)c32)cc1 (stereo not drawn)	3.2*	2.1*	7	/	1.9*	/
COc1cc2cc(CN(Cc3ccc4c(c3)OCO4)C(=O)c3ccco3)c(=O)[nH]c2cc1OC	100	87	/	/	52	/
COc1ccc(N2C(=O)c3ccc(C(=O)OC(C)C)cc3C2=O)cc1	96	87	/	/	90	/
O=C(N/C(=C\c1ccc(Br)cc1)c1nc2ccccc2[nH]1)c1ccco1	/	/	-10	/	/	/
Cc1c(NC(=O)C2CCCNC2=O)c(=O)n(-c2ccccc2)n1C (stereo not drawn)	/	94	0	-2	39*	/
CCOc1ccccc1NC(=O)c1ccccc1-c1nc(-c2ccccc2OC)no1	100	74	-9	-1	68	4
COc1ccc2cc3cc(C(=O)NC(C)C)oc3nc2c1	110	92	-5	/	100	/
CCOc1ccc(NC(=O)CCN2CCN(c3ccccc3F)CC2)cc1	93	71	0	/	24*	/
O=C(CCN1CCN(Cc2ccccc2)CC1)Nc1ccc(OCc2ccccc2)cc1	87	8.7*	0	/	29*	/
COc1cc(Nc2ccccc2Cl)c([N+](=O)[O-])nc1[N+](=O)[O-]	86	71	4	/	17*	/
Cc1ccc(Nc2c([N+](=O)[O-])ccc3c2=NC2(CCCCC2)N=3)cc1	/	/	-9	/	/	/
Cc1cc(Cl)cc(C)c1OCCCCn1ccnc1	96	100	24	1	75	92*
CN1CCN(c2ncnc3c2[nH]c2ccc(F)cc23)CC1	102	83	22	/	78	9
N#Cc1c(NC(=O)CSc2nnc(-c3ccccc3O)n2-c2ccccc2)sc2c1CCCC2	99	87	-5	2	49	14
O=C(c1cn(-c2ccccc2)nc1-c1cccs1)N1CCN(c2ccc(F)cc2)CC1	96	90	-9	/	59	/
Cc1nnc2sc(-c3cc4ccccc4o3)nn12	108	99	/	7	91	-15
COc1ccc(OC2OC3COC(C)(C)OC3C(O)C2NC(C)=O)cc1 (stereo not drawn)	97	93	/	/	98	/
O=C(Nc1ccc(-c2nc3ccccc3o2)cc1)c1ccc2c(c1)OCO2	106	82	-13	-2	42	9
O=C(Nc1ccc(-c2nc3ccc(NC(=O)c4cccs4)cc3[nH]2)cc1)c1cccs1	41*	4.1*	-8	/	3.1*	/
Cc1ccc(-n2c(O)c(C=NC3CCS(=O)(=O)C3)c3ccccc3c2=O)cc1 (stereo not drawn)	92	82	10	/	92	/
O=C(/C=C/c1ccc(OC2CSC2)cc1)c1ccccc1	/	/	-2	/	/	/
